Measured values published in ChEMBL document CHEMBL3414494 (Eur J Med Chem, 2015).
The source made the active and inactive calls. No cut-off for these calls is given here.

Columns and labels:
[1] = test system: A549; test: Cytotoxicity against human A549 cells assessed as growth inhibition after 72 hrs by MTT assay; assay type: functional, cell-based; conditions: A549, 72 h
Method in brief: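 A549 human lung adenocarcinoma cells were seeded at 2000–3000 cells/well and held 24 h at 37 °C in 5% CO2. They were then exposed to a range of compound concentrations for 72 h at 37 °C. MTT (5 mg/mL stock) was added for 3 h, the medium was removed, formazan was dissolved in DMSO, and absorbance was read at 550 nm.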

[2] = target: Histone deacetylase 3 (Homo sapiens, UniProt O15379); test: Inhibition of recombinant human HDAC3 expressed in baculovirus infected insect High5 cells using Ac-Lys-Tyr-Lys (epsilon-acetyl)-AMC as substrate after 3 hrs by fluorescence assay
Sequence of Histone deacetylase 3 (O15379 whole entry): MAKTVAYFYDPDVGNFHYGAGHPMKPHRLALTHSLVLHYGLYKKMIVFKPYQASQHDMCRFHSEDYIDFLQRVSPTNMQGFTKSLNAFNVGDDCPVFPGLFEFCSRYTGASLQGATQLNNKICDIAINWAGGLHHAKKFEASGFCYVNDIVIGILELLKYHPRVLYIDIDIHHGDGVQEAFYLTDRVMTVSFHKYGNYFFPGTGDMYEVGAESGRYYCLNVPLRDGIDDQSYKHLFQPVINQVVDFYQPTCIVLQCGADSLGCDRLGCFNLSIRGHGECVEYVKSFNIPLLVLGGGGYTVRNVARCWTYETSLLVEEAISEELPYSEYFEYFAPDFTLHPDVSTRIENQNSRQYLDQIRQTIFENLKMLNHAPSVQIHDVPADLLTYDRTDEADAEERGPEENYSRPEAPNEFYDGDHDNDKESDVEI

[3] = target: Histone deacetylase 2 (Homo sapiens, UniProt Q92769); test: Inhibition of recombinant human HDAC2 expressed in baculovirus infected insect High5 cells using Ac-Lys-Tyr-Lys (epsilon-acetyl)-AMC as substrate after 24 hrs by fluorescence assay
Sequence of Histone deacetylase 2 (Q92769 whole entry): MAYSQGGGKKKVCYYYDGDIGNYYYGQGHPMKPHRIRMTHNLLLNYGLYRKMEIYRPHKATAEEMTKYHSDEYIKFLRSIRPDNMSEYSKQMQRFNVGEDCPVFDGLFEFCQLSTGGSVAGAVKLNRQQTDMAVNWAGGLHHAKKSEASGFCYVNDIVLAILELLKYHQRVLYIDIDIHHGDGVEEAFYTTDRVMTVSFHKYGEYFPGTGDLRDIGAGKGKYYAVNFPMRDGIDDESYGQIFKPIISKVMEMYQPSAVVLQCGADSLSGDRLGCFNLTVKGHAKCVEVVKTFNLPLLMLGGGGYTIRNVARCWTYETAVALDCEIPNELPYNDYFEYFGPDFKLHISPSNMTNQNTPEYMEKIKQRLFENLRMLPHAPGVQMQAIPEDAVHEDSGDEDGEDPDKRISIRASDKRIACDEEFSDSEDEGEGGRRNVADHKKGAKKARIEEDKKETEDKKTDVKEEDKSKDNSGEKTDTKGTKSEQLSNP

[4] = target: Histone deacetylase 1 (Homo sapiens, UniProt Q13547); test: Inhibition of recombinant human HDAC1 expressed in baculovirus infected insect High5 cells using Ac-Lys-Tyr-Lys (epsilon-acetyl)-AMC as substrate after 24 hrs by fluorescence assay
Sequence of Histone deacetylase 1 (Q13547 whole entry): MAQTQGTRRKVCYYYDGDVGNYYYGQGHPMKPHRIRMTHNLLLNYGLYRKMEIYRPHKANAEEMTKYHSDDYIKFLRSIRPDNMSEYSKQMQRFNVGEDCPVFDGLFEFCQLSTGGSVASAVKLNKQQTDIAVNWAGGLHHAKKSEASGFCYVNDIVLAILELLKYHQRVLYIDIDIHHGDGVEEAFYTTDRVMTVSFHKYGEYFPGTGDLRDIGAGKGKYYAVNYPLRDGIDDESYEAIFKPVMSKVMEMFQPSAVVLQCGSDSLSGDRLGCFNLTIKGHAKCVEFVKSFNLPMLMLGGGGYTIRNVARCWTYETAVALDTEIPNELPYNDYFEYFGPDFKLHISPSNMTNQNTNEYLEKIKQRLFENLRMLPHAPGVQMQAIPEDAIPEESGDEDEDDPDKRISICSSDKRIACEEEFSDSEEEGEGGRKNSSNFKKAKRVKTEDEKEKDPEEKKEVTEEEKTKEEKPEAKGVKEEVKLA

[5] = test system: SJSA-1; test: Cytotoxicity against human SJSA1 cells assessed as growth inhibition after 72 hrs by MTT assay; assay type: functional, cell-based; conditions: SJSA-1, 72 h
Method in brief: (§1)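 Cells were seeded at 2000–3000 per well and pre-incubated 24 h at 37 °C, 5% CO2. A concentration range of compound was then added for 72 h. MTT (5 mg/mL) was added for 3 h, the medium removed, and formazan dissolved in DMSO. Absorbance was read at 550 nm as the viable-cell measure.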

[6] = test system: SW-620; test: Cytotoxicity against human SW620 cells assessed as growth inhibition after 72 hrs by MTT assay; assay type: functional, cell-based; conditions: SW-620, 72 h; method in brief: as §1
[7] = Cytotoxicity against human PANC1 cells assessed as growth inhibition after 72 hrs by MTT assay; assay type: functional, cell-based; conditions: PANC-1, 72 h; method in brief: as §1
[8] = Cytotoxicity against human Hep3B cells assessed as growth inhibition after 72 hrs by MTT assay; assay type: functional, cell-based, Hep 3B2; method in brief: as §1
[9] = Cytotoxicity against human HCT116 cells assessed as growth inhibition after 72 hrs by MTT assay; assay type: functional, cell-based; conditions: HCT-116, 72 h; method in brief: as §1
[10] = test system: HepG2; test: Cytotoxicity against human HepG2 cells assessed as growth inhibition after 72 hrs by MTT assay; assay type: functional, cell-based; conditions: HepG2, 72 h; method in brief: as §1
[11] = Cell cycle arrest in human HCT116 cells assessed as accumulation at G2/M phase at 10 to 20 nM after 24 hrs by flow cytometric analysis; assay type: functional, cell-based; conditions: HCT-116
[12] = Cytotoxicity against human MHCC97H cells assessed as growth inhibition after 72 hrs by MTT assay; assay type: functional, cell-based; method in brief: as §1
[13] = target: Tubulin (Homo sapiens) (UniProt P68371+Q9H4B7+P0DPH7+P68366+Q13509+Q71U36+P04350+Q3ZCM7+P07437+P68363+Q9BQE3+Q6PEY2+Q13885+Q9BVA1+Q9BUF5); test: Inhibition of tubulin (unknown origin) polymerization at 10 uM; assay type: protein-complex assay
[14] = Cytotoxicity against human SNU5 cells assessed as growth inhibition after 72 hrs by MTT assay; assay type: functional, cell-based; conditions: SNU-5, 72 h; method in brief: as §1
[15] = Cytotoxicity against human MKN45 cells assessed as growth inhibition after 72 hrs by MTT assay; assay type: functional, cell-based; conditions: MKN-45, 72 h; method in brief: as §1
[16] = Cytotoxicity against human SNU16 cells assessed as growth inhibition after 72 hrs by MTT assay; assay type: functional, cell-based; conditions: SNU-16, 72 h; method in brief: as §1

SMILES	IC50 [1] [nM]	IC50 [2] [nM]	IC50 [3] [nM]	IC50 [4] [nM]	IC50 [5] [nM]	IC50 [6] [nM]	IC50 [7] [nM]	IC50 [8] [nM]	IC50 [9] [nM]	IC50 [10] [nM]	Activity [11]	IC50 [12] [nM]	inhibition [13]	IC50 [14] [nM]	IC50 [15] [nM]	IC50 [16] [nM]
COc1cc2c(c(OC)c1OC)-c1ccc(OC)c(=O)cc1[C@@H](NC(=O)c1ccc(C(=O)Nc3cc(-c4cccs4)ccc3N)cc1)CC2	740	1970	380	2240	–	–	–	–	–	–	–	–	–	–	–	–
COc1cc2c(c(OC)c1OC)-c1ccc(OC)c(=O)cc1[C@@H](NCc1cccc(C(=O)Nc3cc(-c4cccs4)ccc3N)c1)CC2	393	19700	5410	25500	–	–	–	–	–	–	–	–	–	–	–	–
COc1cc2c(c(OC)c1OC)-c1ccc(OC)c(=O)cc1[C@@H](NC(=O)c1cccc(C(=O)Nc3ccccc3N)c1)CC2	3430	10800	4910	9620	–	–	–	–	–	–	–	–	–	–	–	–
COc1cc2c(c(OC)c1OC)-c1ccc(OC)c(=O)cc1[C@@H](NC(=O)c1ccc(C(=O)Nc3ccccc3N)cc1)CC2	1620	12100	10400	15900	–	–	–	–	–	–	–	–	–	–	–	–
COc1cc2c(c(OC)c1OC)-c1ccc(OC)c(=O)cc1[C@@H](NCc1ccc(C(=O)Nc3cc(-c4cccs4)ccc3N)cc1)CC2	1040	1470	270	3320	–	–	–	–	–	–	–	–	–	–	–	–
COc1cc2c(c(OC)c1OC)-c1ccc(OC)c(=O)cc1[C@@H](NCc1ccc(C(=O)Nc3ccccc3N)cc1)CC2	106	11200	6730	12500	9	2	5	5	5	14	Active	43	Active	14	2	2
Nc1ccccc1NC(=O)c1ccc(CNc2nccc(-c3cccnc3)n2)cc1 [MOCETINOSTAT]	2080	–	–	–	3620	419	26800	823	396	876	–	4560	–	1010	610	142
COc1cc2c(c(OC)c1OC)-c1ccc(OC)c(=O)cc1[C@@H](NCc1cccc(C(=O)Nc3ccccc3N)c1)CC2	354	> 34400	> 34400	> 34400	–	–	–	–	–	–	–	–	Active	–	–	–
COc1cc2c(c(OC)c1OC)-c1ccc(OC)c(=O)cc1[C@@H](NC(C)=O)CC2 [COLCHICINE]	105	> 50100	> 50100	> 50100	8	5	21	14	40	27	Active	110	–	34	2	5
COc1cc2c(c(OC)c1OC)-c1ccc(OC)c(=O)cc1[C@@H](NC(=O)c1cccc(C(=O)Nc3cc(-c4cccs4)ccc3N)c1)CC2	2790	1490	190	1500	27	4	19	10	39	20	Active	339	Active	119	2	5
